# Results from publication PMC4565189 (Biochemistry, 2013).
# No end group written: not given here.
# Columns and labels:
# purified α-synuclein = assay: CoCl2-induced aggregation of purified α-synuclein, SDS gel; type: biochemical
# [1] = system: α-synuclein self-association in SK-N-SH cells; type: cell-based, human
# PLCβ1 [2] = assay: Western blot of PLCβ1 level in SK-N-SH cells under oxidative stress; type: cell-based, human
# α-synuclein = type: cell-based, human
# PLCβ1 [3] = type: biochemical
# [4] = system: PLCβ1-α-synuclein association; assay: In vitro FRET: CPM-PLCβ1 / Dabcyl-α-synuclein association; type: binding; conditions: 200 µM and 500 µM peptide
# [5] = system: α-synuclein self-association in PC12 cells; assay: GFP-α-synuclein/mCherry-α-synuclein FRET in PC12 cells; type: cell-based, human; conditions: 50 µM peptide microinjected, viewed within 2 h
# Outline: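 PC12 cells (DMEM, 10% horse serum, 5% FBS, 37 °C, 5% CO₂) are electroporated with eGFP- and mCherry-α-synuclein and plated on glass-bottom dishes 24 h later. Medium is switched to phenol-free L-15. Peptide (50 µM in pipette; 100 mM KCl, 5 mM K₂HPO₄, pH 7.4, 5 µM DAPI marker) is injected into cytoplasm for 0.4 s (30/15 hPa). Viable cells are selected, then confocal FRET is imaged within 2 h.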
# PLCβ1 [6] = conditions: in cells; ref [16]; cited from earlier work
# PLCβ [7] = conditions: inhibition can be overcome by G proteins; ref [15]; cited from earlier work
# PLCβ1-C3PO interaction = conditions: in vitro FRET; ref Sahu, Guo, and Scarlata, unpublished results; cited from earlier work
# neuronal cells = conditions: overexpression of α-synuclein; ref [34]; cited from earlier work
# PLCβ [8] = conditions: among α-synuclein binding partners; ref [15]; cited from earlier work
compound,measurement,setting,value
[Cl-].[Cl-].[Co+2] [CoCl2],α-Synuclein aggregation induced by CoCl2,purified α-synuclein,produces visible α-synuclein aggregation
same,"GFP-α-synuclein/mCherry-α-synuclein FRET, oxidative stress",[1],significant increase in FRET
same,Cellular level of PLCβ1,PLCβ1 [2],significantly reduces the cellular level of PLCβ1
same,Amount of α-synuclein,α-synuclein,little effect on the amount of α-synuclein
same,α-Synuclein tetramers vs monomers,α-synuclein,increase in α-synuclein tetramers at the expense of monomers
same,Amount of native PLCβ1,PLCβ1 [3],reduces the amount of native PLCβ1
CKKVVLPTLASLR [peptide],PLCβ1-α-synuclein association,[4],inhibits PLCβ1-α-synuclein association
same,"GFP-α-synuclein/mCherry-α-synuclein FRET, peptide",[5],the same within error
α-synuclein,"Decrease of PLCβ1 level due to oxidation, effect of α-synuclein","PLCβ1 [2]; oxidative stress, α-synuclein present",more pronounced in the presence of α-synuclein
same,Intracellular level of PLCβ1,PLCβ1 [6],raises the intracellular level of the enzyme
same,PLCβ1 degradation by calpain,PLCβ1 [6],prevents PLCβ1 degradation by calpain
same,PLCβ activity,PLCβ [7],inhibits PLCβ activity
same,Interaction of Alexa488-PLCβ1 with Alexa546-C3PO,PLCβ1-C3PO interaction,prevents Alexa488-PLCβ1 from interacting with Alexa546-C3PO
same,Inclusions and neuronal death on overexpression,neuronal cells,cause inclusions and neuronal death
same,Affinity of PLCβ for α-synuclein,PLCβ [8],one of the strongest affinities
